According to PMC7134359 (Nature, 2020):
Several values for one entry are separate records, joined by “and”; a condition that tells them apart may be missing. Identical values can stand only once. Like-named read-outs stand apart in the source and are kept apart here. Blank lines part the entries; values can stand above or below the molecule they belong to.

Tests used:
hMT1 = hMT1 (Homo sapiens, UniProt P48039); test: GloSensor cAMP assay; assay type: cell-based; conditions: for hMT1 Schild slope: Schild analysis, antagonism of melatonin, cAMP
Sequence of hMT1 (P48039 whole entry): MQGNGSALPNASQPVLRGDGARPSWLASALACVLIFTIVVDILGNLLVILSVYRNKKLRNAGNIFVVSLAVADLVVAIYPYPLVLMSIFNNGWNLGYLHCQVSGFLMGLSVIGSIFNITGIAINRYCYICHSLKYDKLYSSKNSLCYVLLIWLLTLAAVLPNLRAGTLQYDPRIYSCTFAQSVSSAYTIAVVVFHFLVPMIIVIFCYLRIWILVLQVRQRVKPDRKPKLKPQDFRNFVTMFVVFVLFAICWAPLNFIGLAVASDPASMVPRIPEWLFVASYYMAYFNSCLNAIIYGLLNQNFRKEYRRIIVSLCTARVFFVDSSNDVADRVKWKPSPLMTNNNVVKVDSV

hMT2 = target: T1, hMT2 (Homo sapiens, UniProt P49286); test: cell-based; assay type: cell-based; conditions: for hMT2 Schild slope: Schild analysis, antagonism of melatonin
T1 sequence (P49286 1-362): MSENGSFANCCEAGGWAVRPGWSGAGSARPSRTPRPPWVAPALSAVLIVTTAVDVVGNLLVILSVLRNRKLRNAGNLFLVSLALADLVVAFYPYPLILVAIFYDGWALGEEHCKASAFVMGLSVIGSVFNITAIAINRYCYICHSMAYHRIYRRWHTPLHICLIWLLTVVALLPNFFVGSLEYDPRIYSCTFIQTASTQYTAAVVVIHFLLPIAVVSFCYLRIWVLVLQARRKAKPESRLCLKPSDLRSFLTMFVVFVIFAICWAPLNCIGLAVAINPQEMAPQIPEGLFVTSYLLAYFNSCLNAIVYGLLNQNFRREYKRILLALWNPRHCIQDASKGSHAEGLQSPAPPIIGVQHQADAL

[1] = Plasma pharmacokinetics and brain distribution; assay type: in vivo; conditions: male, C57BL/6, mouse, iv, 2 mg/kg; for Kp at 30 min: brain and plasma; for AUC / Cmax / Vd / clearance / half-life: plasma
How it was run: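 Male C57BL/6 mice (nine) got a single 2 mg/kg IV dose in 5% N-methyl pyrrolidone, 5% Solutol HS-15, 90% saline. Retro-orbital blood (~60 μL, three mice per time point, light isoflurane) was taken at 0.08–24 hr and plasma stored at -70°C. Brains were collected at 0.5, 4 and 24 hr and homogenized in ice-cold PBS pH 7.4 at three times brain weight.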

[2] = test system: C3H/HeN mice (WT, MT1KO, MT2KO); test: Phase shift of circadian running wheel activity onset in constant dark; assay type: in vivo; conditions: CT 10; 0.9 μg/mouse (about 0.03 mg/Kg)
mMT1 [3] = target: T2, mMT1 (Mus musculus, UniProt Q61184); test: GloSensor cAMP assay; assay type: cell-based; conditions: for Emax: HEK293, read-out: mMT1 Emax
T2 sequence (Q61184 whole entry): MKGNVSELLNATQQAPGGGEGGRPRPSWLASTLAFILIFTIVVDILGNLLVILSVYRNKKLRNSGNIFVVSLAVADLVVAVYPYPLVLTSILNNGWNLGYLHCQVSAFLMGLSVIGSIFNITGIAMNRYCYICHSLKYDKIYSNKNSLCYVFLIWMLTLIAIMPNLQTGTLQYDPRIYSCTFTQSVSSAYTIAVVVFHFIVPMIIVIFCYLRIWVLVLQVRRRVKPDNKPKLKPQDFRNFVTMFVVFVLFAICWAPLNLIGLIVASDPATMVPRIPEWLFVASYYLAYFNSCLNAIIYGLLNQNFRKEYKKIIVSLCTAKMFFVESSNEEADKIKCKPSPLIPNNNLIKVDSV
How it was run: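 HEK293T cells in DMEM with 10% dialyzed FBS were co-transfected with a mouse MT1 or MT2 (de-Tango-ized) construct plus GloSensor DNA (8 μg each). Next day, cells were seeded at 20,000/well in DMEM with 1% dialyzed FBS for 24 h, then switched to HBSS, 20 mM HEPES pH 7.4, 0.1% BSA. Inhibition of isoproterenol-stimulated cAMP was read by luminescence.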

mMT1 [4] = target: T2, mMT1; test: 2-[125I]-iodomelatonin competition binding, CHO cell membranes; conditions: read-out: KD mMT1
[5] = test system: C3H/HeN mice (WT, MT1KO, MT2KO); conditions: cited from earlier work
[6] = test system: C3H/HeN mice (WT, MT1KO, MT2KO); test: Re-entrainment; assay type: in vivo, mouse
[7] = hMT1 pEC50, inhibition of isoproterenol-stimulated cAMP, HEK cells, agonist
[8] = hMT2 pEC50, inhibition of isoproterenol-stimulated cAMP, HEK cells, agonist
[9] = MT2 activity, none detectable up to, cAMP assay
[10] = hMT1 pEC50 (Inverse), inverse agonist, isoproterenol-stimulated cAMP, HEK cells
[11] = pEC50 MT1 (IA), inverse agonist, as summarised in PK table
[12] = hMT2 pEC50 (Inverse), inverse agonist, isoproterenol-stimulated cAMP, HEK cells

SMILES: COc1cccc2c1CCN(C(=O)c1ccc(F)nc1)C2 [ZINC182731037]
EC50 (hMT2; [9]): > 30000 nM

SMILES: Cc1nc(-c2cccc(NCc3ccccc3Cl)c2)n[nH]1 [ZINC37781618]
EC50 (hMT1; hMT1 pEC50 (inactive analog), tested at concentrations up to 30μM): > 31600 nM | EC50 (hMT2; hMT2 pEC50 (inactive analog), tested at concentrations up to 30μM): > 31600 nM

SMILES: COc1ccc(CN(C(=O)[C@H]2C[C@@H]2C)c2ccncc2)cc1 [ZINC151209032]
Emax (hMT1; HEK293, read-out: hMT1 % Emax): 88% | EC50 (hMT1; [7]): 2000 nM | melatonin receptor type selectivity (grouping) (hMT1; hMT1 versus hMT2, cAMP assays): MT1-selective

SMILES: COc1ccc2[nH]cc(CCNC(C)=O)c2c1 [melatonin]
ED50 (phase advance) [5]: 0.72 μg/mouse | effect on re-entrainment ([6]; 30 μg/mouse): accelerates re-entrainment

SMILES: COc1ccc(CN(C(=O)c2scc(C)c2Cl)c2ccncc2)cc1 [ZINC485552623]
EC50 (hMT1; [7]): > 10000 nM

SMILES: COc1ccc(CN(C)C(=O)c2cccc(OC(F)F)c2)cc1O [ZINC353044322]
EC50 (hMT2; [9]): > 30000 nM

SMILES: CC(C)c1ccc(CNc2cccc(-c3nnc[nH]3)c2)cc1 [ZINC157673384]
EC50 (mMT1 [3]): 100 nM | Emax (mMT1 [3]): -49 ± 3% | Kb (hMT1): 12.6 nM | Emax (hMT1; HEK293, read-out: hMT1 % Emax (Inverse)): 47% | Emax (hMT1; HEK293, read-out: hMT1 Emax): -47 ± 12% | hMT1 Schild slope (hMT1): 0.80 ± 0.04 | EC50 (hMT1; [10]): 20.9 nM | EC50 (hMT1; [11]): 20 nM | Kp at 30 min [1]: 1.43 | AUC [1]: 564 ng·h/mL | Cmax [1]: 1300 ng/mL | Vd [1]: 1.38 L/kg | clearance [1]: 58.5 mL/min/kg | half-life [1]: 19.2 min | Kb (hMT2): 200 nM | Emax (hMT2; HEK293, read-out: hMT2 % Emax (Inverse)): 153% | Emax (hMT2; HEK293, read-out: hMT2 Emax): -153 ± 14% | hMT2 Schild slope (hMT2; cAMP): 1.0 ± 0.1 | EC50 (hMT2; [12]): 661 nM | EC50 (hMT2; pEC50 MT2 (IA), inverse agonist, as summarised in PK table): 631 nM

SMILES: COc1ccc(CN(C(=O)c2ccccc2F)c2ccncc2)cc1 [ZINC151192780]
selectivity for MT2 over MT1 (hMT2; cAMP): 89 fold

SMILES: CC(=O)NCCc1c(Cc2ccccc2)[nH]c2ccccc12 [luzindole]
effect on re-entrainment ([6]; 300 μg/mouse): decelerates re-entrainment

More lines, main results first:

Emax (hMT1; HEK293, read-out: hMT1 % Emax): 99% | EC50 (hMT1; [7]): 1 nM | Emax (hMT2; HEK293, read-out: hMT2 % Emax): 83% | EC50 (hMT2; [8]): 2 nM
SMILES: COC(=O)c1ccc(CSc2nnc(C3CC3)[nH]2)s1 [ZINC159050207]

EC50 (hMT1; [7]): 158 nM | Kp at 30 min [1]: 1.58 | AUC [1]: 282 ng·h/mL | Cmax [1]: 1920 ng/mL | Vd [1]: 1.11 L/kg | clearance [1]: 118 mL/min/kg | half-life [1]: 17.4 min | EC50 (hMT2; [8]): 6.31 nM
SMILES: COc1ccc(Br)c(CNc2cccnc2)c1 [ZINC128734226]

EC50 (mMT1 [3]): 63.1 nM | Emax (mMT1 [3]): -56 ± 5% | hMT1 Schild slope (hMT1): 0.98 ± 0.03 | EC50 (hMT1; [10]): 40.7 nM and 39.8 nM | EC50 (hMT1; [11]): 39.8 nM | Kp at 30 min [1]: 3.03 | AUC [1]: 494 ng·h/mL | Cmax [1]: 1950 ng/mL | Vd [1]: 1.11 L/kg | clearance [1]: 67.1 mL/min/kg | half-life [1]: 16.2 min | hMT2 Schild slope (hMT2; cAMP): 1.3 ± 0.4 | EC50 (hMT2; [12]): 2000 nM
SMILES: Clc1ccc(CNc2cccc(-c3nnc[nH]3)c2)c(Br)c1 [ZINC555417447]
advance of the onset of activity [2]: approximately 1 hour

Emax (hMT1; HEK293, read-out: hMT1 % Emax): 86% | EC50 (hMT1; [7]): 398 nM | Emax (hMT2; HEK293, read-out: hMT2 % Emax): 58% | EC50 (hMT2; [8]): 355 nM
SMILES: CN(Cc1ccncc1)c1ccnc(Cl)c1 [ZINC223593565]

Kd (mMT1 [4]; GTP buffer): 0.201 nM | Kd (mMT1 [4]; control buffer): 0.087 nM
SMILES: COc1ccc2[nH]c(I)c(CCNC(C)=O)c2c1 [2-[^125I]-iodomelatonin, 2-[^125I]-Iodomelatonin]

EC50 (hMT1; [7]): > 10000 nM
SMILES: Cc1cc(=O)n2ccn(CCc3ccc4c(c3)OC(F)(F)O4)c2n1 [ZINC664088238]
